Measured values: ChEMBL document CHEMBL3526077, “Prediction of human metabolism of FK3453 by aldehyde oxidase using chimeric mice transplanted with human or rat hepatocytes” (Drug Metab Dispos, 2012)

Tests used:
[1] = test system: Mus musculus; test: Drug metabolism in plasma of chimeric mouse transplanted with human hepatocytes treated with FK3453 at 3 mg/kg, iv as single dose; assay type: ADME, organism-based, Hepatocyte; design: dose 3 mg/kg, route intravenous
How it was run: (§1)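 Pooled plasma from h-PXB or r-PXB mice after a 3 mg/kg i.v. dose was mixed with an equal volume of acetonitrile and centrifuged. Metabolites were profiled by C18 UPLC with ammonium formate/acetonitrile gradient, UV 254 nm, and Orbitrap MS/MS. Scored as detected or not detected.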

[2] = test system: Mus musculus; test: Drug metabolism in plasma of chimeric mouse transplanted with rat hepatocytes treated with FK3453 at 3 mg/kg, iv as single dose; assay type: ADME, organism-based, Hepatocyte; design: dose 3 mg/kg, route intravenous; how it was run: as §1
[3] = Retention time of the compound by UV/mass spectrometry; assay type: physicochemical
How it was run: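 Retention time on Acquity BEH C18 column (1.7 µm, 2.1×100 mm). Mobile phase 5 mM ammonium formate with 5% acetonitrile against acetonitrile, at 0.2 mL/min. Gradient: 100:0 to 2.5 min, linear to 65:35 by 25 min, 10:90 to 27 min. Detection by UV at 254 nm and MS.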

Drug metabolism [1]: metabolite_detected
Drug metabolism [2]: metabolite_detected
Retention_time [3]: 16.5 min
Compound: CC(C)n1nc(-c2c(-c3ccccc3)nc(N)[nH]c2=O)ccc1=O
